“Also recorded” adds a separate entry of the source. Read-outs that look alike come from different tables or passages of the source.
Key:
[1] = format: in vivo, human; details: stratum B
[2] = Serum pharmacokinetics, stratum A; format: in vivo, human; details: for AUC(0-t) / Cmax / half-life / Tmax: human, serum, oral; for AUC(0-t): 100 mg/m2, AUC0–T (AUC0–24h)
[3] = Serum pharmacokinetics across all dosage levels; format: in vivo; details: human, oral; for Tmax: across dosage levels; for half-life: pediatric patients, across all dosage levels
[4] = CSF crenolanib disposition; format: in vivo, human; details: for CSF crenolanib concentration: stratum A2 patient
[5] = tested on: newly diagnosed DIPG; experiment: Survival outcomes, stratum A; format: in vivo, human
Method in brief: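 Dosing began with conformal RT (1.8-Gy fractions daily, 5 days/week, 54 Gy) and continued without break. PFS ran from therapy start to progression or death; OS ran from diagnosis to death. Kaplan–Meier estimates; log-rank versus age-matched institutional DIPG cohort (1992–2011).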

[6] = tested on: recurrent HGG, including DIPG; experiment: Survival outcomes and response, stratum B; format: in vivo, human
Method in brief: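 Dosing was BSA-based, rounded to 20 mg, and escalated from 100 mg/m2. PFS ran from therapy start to progression or any-cause death; OS ran from diagnosis to any-cause death. Event-free patients were censored at last follow-up. Survival was estimated by Kaplan–Meier.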

[7] = target: PDGF α receptor; details: cited from earlier work
[8] = tested on: phospho-PDGFR; details: C6 glioblastoma xenograft, single oral dose of 10 mg/kg, maintained for 3 h; ref Crenolanib Investigator's Brochure, AROG Pharmaceuticals, LLC, 2011; cited from earlier work
[9] = tested on: human glioma xenograft (U87MG); details: after 9 days of dosing at 50 mg/kg BID, ref Crenolanib Investigator's Brochure, AROG Pharmaceuticals, LLC, 2011; cited from earlier work
[10] = in vitro, human plasma; cited from earlier work

## CC1(COc2ccc3c(c2)ncn3-c2ccc3cccc(N4CCC(N)CC4)c3n2)COC1 [crenolanib]
[1]; dose level 3
  DLTs attributable to crenolanib during the DLT observation period: grade 4 GGT, ALT, and AST elevations
[1]; dose level 4
  DLTs attributable to crenolanib during the DLT observation period: grade 3 amylase, GGT, ALT, and AST elevations; also recorded: grade 3 GGT elevation
[1]; during and after the DLT period
  patients having grade 3/4 elevations of ALT, AST, GGT, or alkaline phosphatase: 17%
[1]; once daily single agent, pediatric
  Maximum tolerated dose (MTD): 170 mg/m^2
[1]; resolved with drug interruption
  Most common grade 3/4 toxicity: leukopenia
[2]; stratum A1 (whole tablets), 100 mg/m^2, D28, median (range)
  AUC(0-t): 7.34 µM·h
[2]; stratum A2 (crushed tablets), 100 mg/m^2, D28, median (range)
  AUC(0-t): 6.95 µM·h
[2]; 100 mg/m2, C MAX, stratum A1 (whole tablets), 100 mg/m^2, D1, median (range)
  Cmax: 0.645 µM
[2]; 100 mg/m2, C MAX, stratum A1 (whole tablets), 100 mg/m^2, D28, median (range)
  Cmax: 0.75 µM
[2]; 100 mg/m2, C MAX, stratum A2 (crushed tablets), 100 mg/m^2, D1, median (range)
  Cmax: 0.692 µM
[2]; 100 mg/m2, C MAX, stratum A2 (crushed tablets), 100 mg/m^2, D28, median (range)
  Cmax: 0.651 µM
[2]; 100 mg/m2, Half-life, stratum A1 (whole tablets), 100 mg/m^2, D1, median (range)
  half-life: 8.5 h
[2]; 100 mg/m2, Half-life, stratum A1 (whole tablets), 100 mg/m^2, D28, median (range)
  half-life: 4.9 h
[2]; 100 mg/m2, Half-life, stratum A2 (crushed tablets), 100 mg/m^2, D1, median (range)
  half-life: 6.8 h
[2]; 100 mg/m2, Half-life, stratum A2 (crushed tablets), 100 mg/m^2, D28, median (range)
  half-life: 5.1 h
[2]; 100 mg/m2, T MAX, stratum A1 (whole tablets), 100 mg/m^2, D1, median (range)
  Tmax: 4 h
[2]; 100 mg/m2, T MAX, stratum A1 (whole tablets), 100 mg/m^2, D28, median (range)
  Tmax: 6 h
[2]; 100 mg/m2, T MAX, stratum A2 (crushed tablets), 100 mg/m^2, D1, median (range)
  Tmax: 2 h
[2]; 100 mg/m2, T MAX, stratum A2 (crushed tablets), 100 mg/m^2, D28, median (range)
  Tmax: 4 h
[2]; 130 mg/m2, C MAX, stratum A, 130 mg/m^2, D1, median (range)
  Cmax: 0.733 µM
[2]; 130 mg/m2, C MAX, stratum A, 130 mg/m^2, D28, median (range)
  Cmax: 1.11 µM
[2]; 130 mg/m2, Half-life, stratum A, 130 mg/m^2, D1, median (range)
  half-life: 7.3 h
[2]; 130 mg/m2, Half-life, stratum A, 130 mg/m^2, D28, median (range)
  half-life: 6.1 h
[2]; 130 mg/m2, T MAX, stratum A, 130 mg/m^2, D1, median (range)
  Tmax: 2 h
[2]; 130 mg/m2, T MAX, stratum A, 130 mg/m^2, D28, median (range)
  Tmax: 4 h
[2]; 170 mg/m2, C MAX, stratum A, 170 mg/m^2, D1, median (range)
  Cmax: 1.24 µM
[2]; 170 mg/m2, C MAX, stratum A, 170 mg/m^2, D28, median (range)
  Cmax: 2.01 µM
[2]; 170 mg/m2, Half-life, stratum A, 170 mg/m^2, D1, median (range)
  half-life: 8.5 h
[2]; 170 mg/m2, Half-life, stratum A, 170 mg/m^2, D28, median (range)
  half-life: 7.2 h
[2]; 170 mg/m2, T MAX, stratum A, 170 mg/m^2, D1, median (range)
  Tmax: 4 h
[2]; 170 mg/m2, T MAX, stratum A, 170 mg/m^2, D28, median (range)
  Tmax: 3 h
[2]; 220 mg/m2, C MAX, stratum A, 220 mg/m^2, D1, median (range)
  Cmax: 1.89 µM
[2]; 220 mg/m2, C MAX, stratum A, 220 mg/m^2, D28, median (range)
  Cmax: 2.27 µM
[2]; 220 mg/m2, Half-life, stratum A, 220 mg/m^2, D1, median (range)
  half-life: 6.75 h
[2]; 220 mg/m2, Half-life, stratum A, 220 mg/m^2, D28, median (range)
  half-life: 5.5 h
[2]; 220 mg/m2, T MAX, stratum A, 220 mg/m^2, D1, median (range)
  Tmax: 4 h
[2]; 220 mg/m2, T MAX, stratum A, 220 mg/m^2, D28, median (range)
  Tmax: 2 h
[2]; stratum A1 (whole tablets), 100 mg/m^2, D1, median (range)
  AUC0–T (AUC0–∞): 8683 (4566–15 895) h·nM
[2]; stratum A2 (crushed tablets), 100 mg/m^2, D1, median (range)
  AUC0–T (AUC0–∞): 7397 (3759–16 455) h·nM
[2]; stratum A, 130 mg/m^2, D1, median (range)
  AUC0–T (AUC0–∞): 5951 (2675–15 291) h·nM
[3]; median
  Tmax: 4 h
  half-life: 7.1 h
[3]; range
  Tmax: 1 to 8 h
  half-life: 2.2 to 18.8 h
[4]; human, cerebrospinal fluid / serum (total), oral, 100 mg/m^2
  Kp: 0.025
[4]; simultaneous with day 28 CSF sampling, third cycle
  serum crenolanib concentration: 546 nM
[4]; third cycle day 14, approximately 19 h after dose
  CSF crenolanib concentration: 9.15 nM
[4]; third cycle day 28, approximately 19 h after dose
  CSF crenolanib concentration: 13.6 nM
[5]; all patients in stratum A
  1-year OS estimate: 43.3% ± 8.7%
  1-year PFS estimate: 17.8% ± 7.2%
  2-year OS estimate: 20.0% ± 6.8%
  6-month PFS estimate: 74.9% ± 8.2%
[5]; stratum A, log-rank P = .99
  OS distributions versus historical cohort of newly diagnosed DIPG (n = 189): no significant difference
[6]; all patients in stratum B
  1-year OS estimate: 72.1% ± 9.5%
  1-year PFS estimate: 5.2% ± 3.5%
  2-year OS estimate: 33.7% ± 9.7%
  6-month PFS estimate: 10.3% ± 5.6%
[6]; stratum B
  Objective radiologic responses: No objective radiologic responses were observed
[7]
  50% inhibitory concentration: approximately 1 ng/mL
[7]; read-out: 50% inhibitory concentration
  IC50: ~2.25 nM
[8]
  inhibition of phospho-PDGFR: 53%
[9]
  inhibition of xenograft growth: 47%
[10]
  unbound fraction: 4.1%
